# Results reported in ChEMBL document CHEMBL1123207, “Synthesis and structure-activity relationships of antibacterial phosphonopeptides incorporating (1-aminoethyl)phosphonic acid and (aminomethyl)phosphonic acid” (1986).
# Assays:
# Salmonella typhimurium = test: Compound was tested for its antibacterial activity against Salmonella Typhimurium 538003 strain.; type: functional, Salmonella enterica subsp. enterica serovar Typhimurium; details: Salmonella enterica
# Enterobacter = test: Compound was tested for its antibacterial activity against Enterobacter 250002 strain.; type: functional
# Staphylococcus aureus [1] = test: Compound was tested for its antibacterial activity against Staphylococcus aureus NCIB 8625 strain.; type: functional
# Enterococcus faecalis [2] = test: Compound was tested for its antibacterial activity against Streptococcus faecalis 58511 strain.; type: functional
# Klebsiella aerogenes = test: Compound was tested for its antibacterial activity against Klebsiella aerogenes 331001 strain.; type: functional
# Serratia marcescens = test: Compound was tested for its antibacterial activity against Serratia marcescens ATCC 14756 strain.; type: functional
# Haemophilus influenzae [3] = test: Compound was tested for its antibacterial activity against Haemophilus influenzae NCTC 4560 strain.; type: functional
# Escherichia coli [4] = test: Compound was tested for its antibacterial activity against Escherichia coli NCIB 8879 strain.; type: functional
# Enterococcus faecalis [5] = test: Compound was tested in vitro for its antibacterial activity against Streptococcus faecalis FS5 strain.; type: functional
# Haemophilus influenzae [6] = test: Compound was tested in vitro for its antibacterial activity against Haemophilus influenzae NCTC 4560 strain.; type: functional
# Staphylococcus aureus [7] = test: Compound was tested in vitro for its antibacterial activity against Staphylococcus aureus 561037 strain.; type: functional
# Escherichia coli [8] = test: Compound was tested in vitro for its antibacterial activity against Escherichia coli NCIB 8879 strain.; type: functional
# Escherichia coli [9] = test: In vivo antibacterial activity was measured relative to alafosfalin against Escherichia coli 281007 strain after sc administration.; type: functional
# Method in brief: (§1)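 Mouse septicaemia model infected with E. coli 281007. Compound was dosed at 1, 3 and 5 h after infection, orally (po) for line 13 and subcutaneously (sc) for line 14. Activity is the relative molar activity of the analogue versus the L-Ala-L-Ala(P) reference, with both CD50 values taken in µmol/kg.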
# Escherichia coli [10] = test: In vivo antibacterial activity was measured relative to alafosfalin against Escherichia coli 281007 strain after po administration.; type: functional; method in brief: as §1
SMILES,MIC (Salmonella typhimurium) [µg/mL],MIC (Enterobacter) [µg/mL],MIC (Staphylococcus aureus [1]) [µg/mL],MIC (Enterococcus faecalis [2]) [µg/mL],MIC (Klebsiella aerogenes) [µg/mL],MIC (Serratia marcescens) [µg/mL],MIC (Haemophilus influenzae [3]) [µg/mL],MIC (Escherichia coli [4]) [µg/mL],MIC (Enterococcus faecalis [5]) [µg/mL],MIC (Haemophilus influenzae [6]) [µg/mL],MIC (Staphylococcus aureus [7]) [µg/mL],MIC (Escherichia coli [8]) [µg/mL],CD50 (Escherichia coli [9]) [relative molar activity],CD50 (Escherichia coli [10]) [relative molar activity]
C[C@@H](NC(=O)[C@@H](N)CC[S+](C)[O-])P(=O)(O)O (stereo not given in full),> 128,32,8,4,4,32,16,4,,,,,,
CCC[C@H](NC)C(=O)N[C@@H](CCC)C(=O)N[C@@H](CCC)C(=O)N[C@H](C)P(=O)(O)O,,,,,,,,,0.06,0.25,8,0.5,,
C[C@@H](NC(=O)[C@@H](N)CCCCN=C(N)N)P(=O)(O)O,2,2,128,2,0.12,2,64,0.25,,,,,,
C[C@H](N)C(=O)N[C@@H](C)C(=O)N[C@H](C)P(=O)(O)O,,,,,,,,,0.06,0.06,4,0.5,,
C[C@@H](NC(=O)[C@@H](N)Cc1cccs1)P(=O)(O)O,4,1,32,2,0.25,4,32,0.5,,,,,,
CSCC[C@H](N)C(=O)N[C@H](C)P(=O)(O)O,8,1,1,1,0.12,2,16,0.25,,,,,,
CCC[C@H](N)C(=O)N[C@H](C)P(=O)(O)O,0.25,0.25,8,1,0.015,0.5,4,0.03,1,4,8,0.03,8.8,1.1
CNCC(=O)N[C@@H](C)C(=O)N[C@@H](C)C(=O)N[C@H](C)P(=O)(O)O,,,,,,,,,0.06,0.03,> 128,0.016,8,1.05
C[C@@H](NC(=O)[C@@H](N)CCS(C)(=O)=O)P(=O)(O)O,> 128,> 128,32,4,32,> 128,32,16,,,,,,
C[C@@H](NC(=O)[C@@H](N)CCC/N=C(\N)N[N+](=O)[O-])P(=O)(O)O,64,8,32,2,2,4,,0.5,,,,,,
C[C@@H](NC(=O)[C@@H](N)CS)P(=O)(O)O,> 128,> 128,> 128,> 128,16,> 128,> 128,32,,,,,,
C[C@H](N)C(=O)N[C@@H](C)P(=O)(O)O [ALAFOSFALIN],64,1,32,2,0.5,8,64,1,2,4,4,0.5,1,1
CCC[C@H](NC(=O)[C@H](CCC)NC(=O)[C@@H](NC)C(C)C)C(=O)N[C@H](C)P(=O)(O)O,,,,,,,,,8,0.25,> 128,16,,
C[C@H](N)C(=O)N[C@@H](C)C(=O)N[C@@H](C)C(=O)N[C@H](C)P(=O)(O)O,,,,,,,,,0.25,0.06,32,0.12,,
CSC[C@H](N)C(=O)N[C@H](C)P(=O)(O)O,0.25,0.03,16,2,0.03,0.5,4,0.03,,,,,,
C[C@@H](NC(=O)[C@@H](N)CF)P(=O)(O)O,32,32,16,32,4,,8,0.25,,,,,,
CCCSC[C@H](N)C(=O)N[C@H](C)P(=O)(O)O,0.25,0.06,8,2,0.03,0.5,64,0.06,,,,,,
C[C@@H](NC(=O)[C@@H](N)Cc1ccccc1)P(=O)(O)O,32,2,4,2,1,4,32,0.5,,,,,,
CCC[C@H](NC(=O)CNC)C(=O)N[C@@H](CCC)C(=O)N[C@H](C)P(=O)(O)O,,,,,,,,,0.12,0.015,16,0.04,1.9,1.1
CCC[C@H](NC(=O)[C@H](CC(C)C)NC)C(=O)N[C@@H](CCC)C(=O)N[C@H](C)P(=O)(O)O,,,,,,,,,0.25,0.25,32,2,,
C[C@@H](NC(=O)[C@@H](N)CCCN=C(N)N)P(=O)(O)O,32,1,16,16,< 0.12,2,128,0.25,16,128,16,0.25,8.3,7.7
